Assay outcomes from PubChem BioAssay.
PGC1a acetyl inh – lowers PGC1a acetylation signal in U2OS cells; AlphaScreen anti-acetyl-lysine; with virally co-expressed GCN5 acetyltransferase; inhibition, % at 15.6 µM; hit rate 0.17% among 350,000; AID 651687;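 active = every replicate shows inhibition of at least 40%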;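 note: 0% = neutral control wells and 100% = positive control wells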
HIV Env fusion – blocks HIV Env-driven cell-cell fusion; HeLa-JRFL Env/CEM21 cell fusion, luciferase; inhibition, % at 12.3 µM; hit rate 1.1% among 360,000; AID 651610;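 active = mean replicate inhibition score of at least 50 and every replicate individually at or above 50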;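 note: 0% = plate neutral controls and 100% = maraviroc near 300 nM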
Cneo AK release – Cryptococcus neoformans lysis via adenylate kinase release; lysis activity, % at 15 µM; AID 651654; hit rate 0.2% among 360,000; C. neoformans lysis, adenylate kinase release luminescence, 4 h; normalised: neutral wells 0, clomiphene wells 100;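 active = mean lysis activity across replicates of at least 80%, whatever share of replicates individually reach that level; inactive = mean lysis activity below 80%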
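Material: C. neoformans cells | Amount: Yeast cell density of 5 × 10^6 cells/mL | Medium: Fresh YPD growth medium | Dosing: Single dose | Times: Static 4 h at 37 °C with compound, 1 h detection | Detection: AK luminescence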
FGF22 binding – FGF22 (human) thermal shift binding; activity (Tm shift, normalised), % at 9.99 µM; AID 651658; recombinant FGF22 thermal shift, SYPRO orange fluorescence; percent of sucrose octasulfate shift, DMSO zero; hit rate 1.5% among 340,000; Q9HCT0;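 active = mean Tm shift, scaled 0 neutral to 100 positive control, at about 1.3% or above, every replicate too, limit read from the data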
Target sequence (Q9HCT0 whole entry, looked up): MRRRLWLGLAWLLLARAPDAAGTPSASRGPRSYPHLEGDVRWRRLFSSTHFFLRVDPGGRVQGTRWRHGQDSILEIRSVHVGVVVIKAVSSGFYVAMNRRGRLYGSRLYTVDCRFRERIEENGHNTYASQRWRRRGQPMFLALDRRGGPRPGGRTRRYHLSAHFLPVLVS
Ecoli rRNA inh – inhibitors of bacterial rRNA selective over humanized ribosomes. E. coli WT GFP vs humanized-ribosome RFP mutants, fluorescence, 24 h; stronger effect = lower value; DMSO median 0, no signal -100. GFP signal change (wild-type ribosome), % (concentration not given with the values). hit rate 1.6% among 350,000. AID 720706;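 active = significant combined selectivity score with lowered wild-type GFP, culture density cut under 30%, mutant RFP and density less affected; inactive = any of these conditions unmet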
ERAP1 inh – ERAP1 (human) enzyme inhibition | Q9NZ08 | recombinant ERAP1, Leu-AMC fluorescence, 60 min | inhibition, % at 10.7 µM | hit rate 0.15% among 340,000 | AID 652197;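 active = mean replicate inhibition of at least 30%, or all replicates individually reaching that 30% level; inactive = mean below 30% and not every replicate reaching it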;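 note: 0% = neutral control wells and 100% = L-leucinethiol positive control wells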
* hit, by the source's call; [ ] = another dose, or the depositor's remark. In the library only some 3.5% were active in any assay of this set; here they are far more common.

For Cn1nc(Cc2cccc3ccccc23)c(C#N)c1N the results were HIV Env fusion -12.3, Cneo AK release -0.8, FGF22 binding 0.3, Ecoli rRNA inh 4.9 and ERAP1 inh -0.9.
`FC(F)(F)c1ccnc(Sc2n[nH]c(C(F)(F)F)n2)c1` gave PGC1a acetyl inh -1.0, HIV Env fusion 1.5, FGF22 binding -0.1, Ecoli rRNA inh -24.8* and ERAP1 inh -0.2.
Screening NS(=O)(=O)c1ccc(CCNC(=O)/C=C/c2ccc([N+](=O)[O-])cc2)cc1 returned PGC1a acetyl inh 8.3, HIV Env fusion -2.8, FGF22 binding 42.0, Ecoli rRNA inh -17.9* and ERAP1 inh 2.9.
For Cc1nc2ncnn2c(N2CCCC(C(=O)Nc3ccc4c(c3)CCC4)C2)c1C (stereo unspecified) the results were PGC1a acetyl inh -14.2, HIV Env fusion 78.1* and Cneo AK release 0.7.
For COC(=O)Cc1[nH]n(-c2nc3ccccc3s2)c(=O)c1C(C)=Nc1ccc(C)cc1 the results were PGC1a acetyl inh 8.5, HIV Env fusion 40.2, FGF22 binding 2.5*, Ecoli rRNA inh -25.9* and ERAP1 inh -1.0.
For C/C(N)=C(/C#N)C(=O)CSc1n[nH]c(-c2cccs2)n1 the results were PGC1a acetyl inh 3.7, HIV Env fusion -4.4, Cneo AK release -0.5, FGF22 binding 0.1, Ecoli rRNA inh 13.6 and ERAP1 inh 1.2.
CCOc1ncccc1C(=O)Nc1ccc(F)c(F)c1 was read as PGC1a acetyl inh -7.3, HIV Env fusion -9.6, FGF22 binding 43.5*, Ecoli rRNA inh -11.1 and ERAP1 inh 0.1.
`COc1ccc(N2CCN(C(=O)C3CCN(S(=O)(=O)c4ccccc4)CC3)CC2)cc1` gave PGC1a acetyl inh -19.0, HIV Env fusion -0.2, FGF22 binding 0.3, Ecoli rRNA inh -8.9 and ERAP1 inh 3.7.
Screening Cc1ccc(C(=O)NCCc2ccccc2)cc1N1CCCC1=O returned PGC1a acetyl inh -8.6 and Cneo AK release 0.1.
Screening COc1cccc([C@@H]2CC=C(C(=O)O)[C@H](c3ccc(C)cc3)N2S(=O)(=O)c2ccc(C)cc2)c1 returned PGC1a acetyl inh 13.3, HIV Env fusion -54.5, Cneo AK release 4.5, FGF22 binding 0.2, Ecoli rRNA inh -18.5* and ERAP1 inh 0.8.
Screening C/C=C/c1ccc2c(c1)[C@H]1[C@H](CCN1C(=O)c1cccc(F)c1)[C@H](CO)N2 returned Ecoli rRNA inh 2.3 and ERAP1 inh -1.1.
COc1ccc(CN(C(=O)Cc2c[nH]c3ccccc23)C(C(=O)NC2CCCCC2)c2ccc(C)o2)cc1 (stereo unspecified) was read as PGC1a acetyl inh -5.6, HIV Env fusion 108.6* and Cneo AK release 1.9.
Screening Cc1ccc(CN(C)C(=O)c2ccc(NS(=O)(=O)c3ccc4[nH]c(=O)[nH]c4c3)cc2)cc1 returned PGC1a acetyl inh 5.0, HIV Env fusion -9.5, Cneo AK release 0.9, FGF22 binding 0.4, Ecoli rRNA inh -0.4 and ERAP1 inh -2.3.
`COc1ccc(-c2cnc3c(c2)C(=O)N([C@H](C)CO)C[C@@H](C)[C@@H](CN(C)C(=O)Nc2c(C)noc2C)O3)cc1` gave PGC1a acetyl inh 43.5*, HIV Env fusion -5.3[16.7 µM], Cneo AK release -9.2, FGF22 binding 0.1, Ecoli rRNA inh 4.3 and ERAP1 inh -0.1.
`CC(C)(C)c1ccc(C(=O)Nc2sc3c(c2C(=O)O)CCC3)cc1` gave PGC1a acetyl inh 5.3, HIV Env fusion 80.9*, FGF22 binding 0.1, Ecoli rRNA inh -58.2 and ERAP1 inh -0.4.
C[C@@H]1CN([C@H](C)CO)C(=O)Cc2cc(NC(=O)Nc3ccccc3)ccc2O[C@H]1CN(C)Cc1ccc(C(F)(F)F)cc1 was read as PGC1a acetyl inh 10.3, HIV Env fusion -1.1[16.7 µM], Cneo AK release 55.5, FGF22 binding -0.1, Ecoli rRNA inh 0.0 and ERAP1 inh -4.0.
CCCN1[C@H](C(=O)NCC)[C@@H](CO)[C@@H]2Cn3c(ccc(-c4ccccc4F)c3=O)[C@@H]21 was read as PGC1a acetyl inh -8.3, Cneo AK release 0.1, FGF22 binding 0.2, Ecoli rRNA inh 1.3 and ERAP1 inh -2.0.
Screening CCC(=NCCc1ccc(OC)c(OC)c1)c1ccccc1O returned HIV Env fusion -10.5, Cneo AK release -3.5, FGF22 binding -0.2, Ecoli rRNA inh 9.5 and ERAP1 inh 1.4.
